Compound activity as filed in PubChem.
MC4R antagonist: MC4R antagonists of cAMP signaling, primary screen, cell-based, TR-FRET, antagonist arm of biased-ligand search. MC4R-expressing cells, MTII-stimulated cAMP, LANCE TR-FRET. Melanocortin receptor 4 (Homo sapiens), P32245. AID 540295, 2011. 360,000 tested, 0.48% active. inhibition, % at 6.5 µM;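 active = inhibition above its plate's cutoff, the mean of tested wells on that plate plus 3 SD, cut at about 29% in these data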
Target sequence (P32245 whole entry, looked up): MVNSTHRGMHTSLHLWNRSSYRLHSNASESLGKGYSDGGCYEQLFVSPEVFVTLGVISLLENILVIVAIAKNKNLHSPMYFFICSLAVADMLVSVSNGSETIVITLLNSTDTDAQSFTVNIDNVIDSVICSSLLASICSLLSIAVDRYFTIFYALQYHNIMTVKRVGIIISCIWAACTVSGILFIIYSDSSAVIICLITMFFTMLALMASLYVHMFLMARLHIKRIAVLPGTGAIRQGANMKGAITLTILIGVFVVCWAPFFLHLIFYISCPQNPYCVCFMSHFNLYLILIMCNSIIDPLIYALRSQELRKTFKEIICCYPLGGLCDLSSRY
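material = U2OS cells stably expressing human melanocortin 4 receptor (MC4R) | also added = Melanotan II challenge | dosing = single nominal compound dose of 6.5 µM | detection = TR-FRET with Eu-cAMP and labeled anti-cAMP, 671 nm | replication = singlicate | timing = compound 30 min, challenge 1 h, detection 1 h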
m5-HT2A agonist: mouse Htr2a agonists via beta-arrestin recruitment, primary screen, cell-based, luminescence. AID 624169, 2012. activation, % at 7.6 µM. 5-hydroxytryptamine receptor 2A (Mus musculus), P35363. CHO-K1 mHTR2A beta-arrestin complementation; percent of 30 µM serotonin response. 360,000 tested, 0.66% active;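 active = activation above a run cutoff, the mean activation of all tested compounds plus 3 SD, cut at about 14% in these data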
MC4R ag barr: MC4R agonists recruiting beta-arrestin, primary screen, cell-based, luminescence, agonist arm of biased-ligand search | Melanocortin receptor 4 (Homo sapiens), P32245 | activation, % at 8.9 µM | AID 540308, 2011 | 360,000 tested, 0.98% active | U2OS MC4R beta-arrestin complementation; percent of melanotan II response, DMSO zero;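 active = activation above a per-plate cutoff, the mean activation of sample wells on that plate plus 3 SD, cut at about 8% in these data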
TAAR1 antag: human TAAR1 antagonists, primary screen, Fluo-8 calcium fluorescence, CHO RD-HGA16 cells. antagonist. inhibition, % at 3 µM. 360,000 tested, 1.5% active;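 active = inhibition above a per-plate cutoff, the mean inhibition of test compounds on that plate plus 3 SD, cut at about 49% in these data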
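Material: CHO RD-HGA16 cells bearing hTAAR1; compound dosing: one-point dosing, 3 µM nominal final; schedule: dye loading 75 min at 37 °C, then 30 min room temperature; measured by: calcium fluorescence with Fluo-8; control set: vehicle and agonist controls; replication: n of 1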
TAAR1 ag: human TAAR1 agonists, primary screen, Fluo-8 calcium fluorescence, CHO RD-HGA16 cells; Trace amine-associated receptor 1 (Homo sapiens), Q96RJ0; vehicle wells 0%, saturating PEA agonist 100%; activation, % at 3 µM; 360,000 tested, 0.99% active; AID 624467, 2012;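 active = activation above the mean activation of all test compounds in the run plus 3 SD, cut at about 38% in these data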
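Benchmarks: low control DMSO, high control PEA (EC100); System: CHO RD-HGA16 cells carrying human TAAR1 plus Gα16; Detection: Fluo-8 fluorescence, 5 s baseline then 140 s kinetic read; Schedule: 17-24 h plating, Fluo-8 75 min 37 °C, 30 min RT; Read-out basis: % activation from peak over basal fluorescence ratio, DMSO-to-PEA scaled.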
B2AR ag: beta2AR agonists driving receptor internalization, primary screen, cell-based, FAP fluorogen, flow cytometry. Beta-2 adrenergic receptor (Homo sapiens), P07550. Am2.2-beta2AR cells. response, % (test concentration not listed). 340,000 tested, 0.43% active. AID 504454, 2011;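 active = response above a set limit, near 3 SD of response in nonfluorescent compounds, cut at about 42% in these data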
Target sequence (P07550 whole entry, looked up): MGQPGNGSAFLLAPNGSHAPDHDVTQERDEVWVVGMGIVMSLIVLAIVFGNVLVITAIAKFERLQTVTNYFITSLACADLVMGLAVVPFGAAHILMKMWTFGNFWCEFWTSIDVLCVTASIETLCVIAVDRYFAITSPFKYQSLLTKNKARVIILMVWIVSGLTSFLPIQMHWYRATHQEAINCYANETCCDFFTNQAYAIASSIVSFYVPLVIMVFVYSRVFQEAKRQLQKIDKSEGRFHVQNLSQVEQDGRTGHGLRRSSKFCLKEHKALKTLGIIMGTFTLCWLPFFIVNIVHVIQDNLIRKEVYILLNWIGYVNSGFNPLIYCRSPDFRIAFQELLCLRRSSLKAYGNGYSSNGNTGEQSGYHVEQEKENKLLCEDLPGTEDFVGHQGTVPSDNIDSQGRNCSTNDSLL
Large screens that a line does not name were inactive. A selection: hits, their analogues and other compounds. The true share with any hit is near 4.3%.

COc1ccc(CNC(=O)CCS(=O)(=O)c2cc3c(cc2Cl)NC(=O)CO3)cc1	none
CC1(c2ccc3c(c2)OCCO3)NC(=O)N(CC(=O)Nc2ccccc2SCC#N)C1=O (configuration not stated)	none
O=c1oc2ccccc2cc1-c1cn2cccnc2n1	none
CN(C)c1cccc2c(S(=O)(=O)NCC3CCN(C(=O)C(=O)c4cccs4)CC3)cccc12	none (no result: MC4R antagonist, m5-HT2A agonist, MC4R ag barr, B2AR ag)
CCCCNC(=O)c1cc2c(=O)n3cccc(C)c3nc2n(Cc2ccccc2)c1=N	B2AR ag 87
COc1cc(-c2ccc3oc(-c4ccsc4)cc(=O)c3c2)cc(OC)c1OC	TAAR1 antag 49.9
Cc1cc(OC(=O)c2ccccc2F)c([N+](=O)[O-])c(=O)[nH]1	none
Cc1ccc(Cn2cccc(NC(=O)NC3CCCCC3)c2=O)cc1	none
O=C(COC(=O)c1cccc(NC(=O)c2ccco2)c1)c1ccc(Br)cc1	TAAR1 antag 61.7
Cc1noc(NS(=O)(=O)c2ccc(NC(=O)c3ccccc3NS(=O)(=O)c3ccc(F)cc3)cc2)c1C	none
CS(=O)(=O)c1cccc(C(=O)N(CCc2ccccc2)Cc2cccs2)c1	TAAR1 ag 38
CCOC(=O)/C(=C/c1c(C)n(C)c2ccc([N+](=O)[O-])cc12)C(C)=O	none
COc1cccc(/C=N/Nc2cc(-n3nc(C)cc3-c3ccccc3)ncn2)c1O	none
Cc1cc(C)cc(C(=O)NC(CC(N)=O)c2ccc(N3CCN(C)CC3)c([N+](=O)[O-])c2)c1 (configuration not stated)	none
CNC(=O)c1nnsc1S(=O)(=O)c1ccc(Cl)cc1	B2AR ag 49
CCCn1ncc(CN2CCC(n3nccc3NC(=O)CCc3ccccc3)CC2)c1C	none
CC12CCC(C/C1=N/OC(=O)c1cccc([N+](=O)[O-])c1)C2(C)C (configuration not stated)	TAAR1 ag 40
O=C(Nc1ccc(S(=O)(=O)Nc2ccc(Cl)cc2)cc1)C1CCCO1 (configuration not stated)	TAAR1 ag 41.1
CCOc1ccc(C(C(=O)NCC2CCCO2)N(Cc2cccs2)C(=O)c2snc(C(N)=O)c2N)cc1 (configuration not stated)	TAAR1 antag 54
COc1ccccc1NC(=S)NCCc1ccccc1	TAAR1 ag 40
Cc1cccc(CCN(C(=O)c2snc(C(N)=O)c2N)C(C(=O)NCC2CCCO2)c2ccc(F)cc2)c1 (configuration not stated)	TAAR1 antag 59
Cc1ccc(NN2C(=O)C=C(c3ccc(Cl)cc3)C2=O)cc1	TAAR1 antag 58
COc1cc(OC)cc(C(=O)Nc2ccc(C(=O)Nc3ccccc3OC)cc2)c1	TAAR1 antag 56
CN(CC(=O)Nc1ccccc1Br)C(=O)c1ccccc1-c1nc2ccccc2s1	none
O=C(Nc1ccc([N+](=O)[O-])cc1)C1CC1(c1ccccc1)c1ccccc1 (configuration not stated)	TAAR1 antag 54
Cc1ccccc1OCC(=O)O/N=C(\N)c1ccncc1	none
CCC(=O)OCCNc1cc(Sc2nc3ccccc3s2)c2nonc2c1[N+](=O)[O-]	none
CCCCN(C)CC(O)Cn1cc(/C=C/C(=O)c2ccc(C)cc2)c2ccccc21 (configuration not stated)	MC4R ag barr 13.1
Oc1ccc(C[C@H]2CNC(=S)N2C[C@H]2CCCN2C[C@H](Cc2ccccc2)N2C[C@H](Cc3ccc(O)cc3)N(CCc3ccccc3)C2=S)cc1	none (no result: MC4R antagonist, MC4R ag barr, B2AR ag)
C=CCN1[C@H](C)[C@H](c2ccccc2)Oc2cc(Br)ccc2S1(=O)=O	none (no result: MC4R antagonist, m5-HT2A agonist, MC4R ag barr, B2AR ag)
CNc1cccc(-c2c(OC)cccc2OC)n1	none (no result: B2AR ag)
O=C(/C=C/c1ccco1)NC(=S)Nc1ccc(N2CCOCC2)c(Cl)c1	MC4R ag barr 22
O=C1c2sc3nc4ccccc4n3c2C(=O)N1c1ccccc1Cl	B2AR ag 46
CC(C)c1cccc(-c2ccc3c(c2)S(=O)(=O)c2cccc(C(=O)NCc4ccco4)c2C3=O)c1	TAAR1 antag 52
CC1CC(C)CN(C(C(=O)NC2CCCCC2)c2cc3ccccc3o2)C1 (configuration not stated)	none (no result: MC4R antagonist, MC4R ag barr, B2AR ag)
COc1ccc(/C=C2\N=C3CCCCCN3C2=O)cc1OC	none
CCC1CCCCN1S(=O)(=O)c1ccc2c(c1)CCN2C(=O)C1CCC1 (configuration not stated)	none
O=C(CN1C(=O)C2CCCCC2C1=O)Nc1nc(-c2ccc(F)cc2)cs1 (configuration not stated)	none
COCCN(C(=O)CSc1nnc(C)n1-c1ccc(C)cc1)c1c(N)n(Cc2ccccc2)c(=O)[nH]c1=O	none
CC(C)Oc1ccc2c(c1)OC(c1ccccc1)(C(F)(F)F)NC2=O (configuration not stated)	MC4R ag barr 8.5
COC(=O)[C@@]12C[C@@H](CC(=O)N3CCN(C(=O)C4CC4)CC3)C(=O)N(Cc3ccccc3)C1=CCC(C)(C)C2	none (no result: MC4R antagonist, MC4R ag barr, B2AR ag)
Cc1cccc(S(=O)(=O)Nc2ccc(-c3ccc4nncn4n3)cc2)c1	none
Cc1cccc(CC(Cc2nc3ccccc3[nH]2)c2nc3ccccc3[nH]2)c1 (configuration not stated)	TAAR1 antag 52
Cc1nnc(Sc2cc(NCCCO)c([N+](=O)[O-])c3nonc23)s1	B2AR ag 42.6
CCOC(=O)c1ccc(N=c2sc(C(=O)OC)cc(=O)n2CCCN2CCOCC2)cc1	none
CCN(Cc1ccc2c(c1)OCCO2)C(=O)CSc1nc(C)nc2sc(C)c(C)c12	TAAR1 antag 59
Cc1ccc(O)c(C(=O)c2cc(C#N)c(=O)n(-c3nccs3)c2)c1	TAAR1 ag 51
S=C(Nc1ccc(Cl)cc1)NC1CCN(Cc2ccccc2)CC1	TAAR1 ag 50
O=C(Cc1ccc(Cl)cc1)Nc1nc2ccccc2[nH]1	TAAR1 ag 38.7
O=C(Nc1nnc(SCc2ccc(Cl)cc2)s1)c1ccco1	MC4R ag barr 8.8
CCc1cccc(NS(=O)(=O)c2ccc(-n3cccn3)cc2)c1	MC4R ag barr 8.3 (no result: B2AR ag)
O=C(NCc1cccnc1)c1cc(C2CCCCN2C(=O)OCc2ccccc2)on1 (configuration not stated)	none (no result: B2AR ag)
O=C(C(=O)N1CCN(S(=O)(=O)c2cccc(C(F)(F)F)c2)CC1)c1cccc(C(F)(F)F)c1	none (no result: MC4R antagonist, m5-HT2A agonist, MC4R ag barr, B2AR ag)
